ChEMBL document CHEMBL5107948, “Activity-based protein profiling reveals deubiquitinase and aldehyde dehydrogenase targets of a cyanopyrrolidine probe” (RSC Med Chem, 2021)
Activity calls are given as the source filed them. The calls are words filed in the database; no cut-off is given here.

Key:
[1] = target: Ubiquitin carboxyl-terminal hydrolase isozyme L1 (Homo sapiens) (UniProt P09936); experiment: Inhibition of GST-tagged recombinant UCHL1 (unknown origin) using Ub-Lys-TAMRA as substrate at 1 uM incubated for 30 mins by fluorescence polarization assay
How it was run: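 Recombinant DUB (UCHL1 or UCHL3 at 5 nM) preincubated 30 min RT with 8-point compound dilutions in Tris pH 7.5/NaCl or Tris pH 7.5 buffer with Tween-20, BSA and 5 mM BME. Ub-Lys-TAMRA (50 nM) added; fluorescence polarization (Ex 540/Em 590 nm) read at once and after 2 h RT. Triplicate; four-parameter IC50.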

[2] = target: Ubiquitin carboxyl-terminal hydrolase isozyme L1 (Homo sapiens) (UniProt P09936); experiment: Inhibition of UCHL1 in human HEK293 cells assessed as reduction in UCHL1-Ub level using HA-Ub-VME as substrate at 0.001 to 30 uM incubated for 1 hr by immunoblotting analysis; assay type: cell-based; settings: dose 0.001-30 µM
How it was run: (§1)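 Near-confluent HEK293 cells treated with compound in medium for 1 h at 37 °C, lysed in Tris/NP-40/CHAPS buffer with benzonase. Lysate (20 µg) reacted with HA-Ahx-Ahx-Ub-VME (0.5 µg) 15 min at room temperature, boiled 5 min at 95 °C in SDS loading buffer with BME, SDS-PAGE and immunoblot.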

[3] = target: T1, Ubiquitin carboxyl-terminal hydrolase isozyme L1 (Homo sapiens, UniProt P09936); experiment: Inhibition of FLAG-tagged UCHL1 (unknown origin) expressed in CAL-51 cells using HA-Ub-VME as substrate incubated for 30 mins by HTRF assay; assay type: cell-based
T1 sequence (P09936 whole entry): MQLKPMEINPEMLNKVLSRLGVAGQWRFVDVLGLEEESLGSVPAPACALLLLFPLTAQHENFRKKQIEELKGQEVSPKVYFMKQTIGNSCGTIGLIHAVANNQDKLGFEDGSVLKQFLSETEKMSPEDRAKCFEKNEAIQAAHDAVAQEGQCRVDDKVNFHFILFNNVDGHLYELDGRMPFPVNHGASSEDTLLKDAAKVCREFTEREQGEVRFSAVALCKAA
How it was run: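 Cal51 cells stably expressing FLAG-UCHL1, plated overnight, exposed to compound 1 h at 37 °C. Washed, lysed 30 min on ice in Tris/NaCl/NP-40/CHAPS/MgCl2/BME buffer. Lysate mixed with HA-Ub-VME (100 nM) 30 min RT; anti-FLAG cryptate and anti-HA-XL added, overnight at 4 °C. HTRF Delta F read; IC50 by four-parameter fit, two biological triplicates.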

[4] = target: T2, Ubiquitin carboxyl-terminal hydrolase isozyme L3 (Homo sapiens) (UniProt P15374); experiment: Inhibition of UCHL3 in human HEK293 cells using HA-Ub-VME as substrate at 0.1 to 10 uM incubated for 1 hr by immunoblotting analysis; assay type: cell-based; settings: dose 0.1-10 µM; how it was run: as §1
T2 sequence (whole entry): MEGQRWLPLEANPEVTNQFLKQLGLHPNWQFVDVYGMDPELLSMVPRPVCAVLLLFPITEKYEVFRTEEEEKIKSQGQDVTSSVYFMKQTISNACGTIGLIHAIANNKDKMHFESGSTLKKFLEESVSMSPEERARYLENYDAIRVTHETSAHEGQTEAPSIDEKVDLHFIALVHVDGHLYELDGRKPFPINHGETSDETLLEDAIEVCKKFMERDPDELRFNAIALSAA

[5] = target: Ubiquitin carboxyl-terminal hydrolase isozyme L1 (Homo sapiens) (UniProt P09936); experiment: Inhibition of UCHL1 in human HEK293 cells at 130 to 2000 nM in presence of ABP MT16-205 by Competitive pulldown based immunoblotting analysis; assay type: cell-based; settings: dose 130-2000 nM, DDE = dose-dependent effect
How it was run: (§2)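 Lysates AzTB-clicked, streptavidin bead pulldown (2 h RT), boiled elution, SDS-PAGE. Target detected by immunoblot: 3% BSA/TBS-T block, primary antibody 1.5 h RT or overnight at 4 °C, HRP secondary, chemiluminescence.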

[6] = target: T3, Aldehyde dehydrogenase, mitochondrial (Homo sapiens) (UniProt P05091); experiment: Binding affinity to ALDH2 in human HEK293 cells at 130 to 500 nM in presence of ABP MT16-205 by LFQ-NanoLC-MS/MS analysis; assay type: cell-based; settings: dose 130-500 nM, DDE = dose-dependent effect
T3 sequence (whole entry): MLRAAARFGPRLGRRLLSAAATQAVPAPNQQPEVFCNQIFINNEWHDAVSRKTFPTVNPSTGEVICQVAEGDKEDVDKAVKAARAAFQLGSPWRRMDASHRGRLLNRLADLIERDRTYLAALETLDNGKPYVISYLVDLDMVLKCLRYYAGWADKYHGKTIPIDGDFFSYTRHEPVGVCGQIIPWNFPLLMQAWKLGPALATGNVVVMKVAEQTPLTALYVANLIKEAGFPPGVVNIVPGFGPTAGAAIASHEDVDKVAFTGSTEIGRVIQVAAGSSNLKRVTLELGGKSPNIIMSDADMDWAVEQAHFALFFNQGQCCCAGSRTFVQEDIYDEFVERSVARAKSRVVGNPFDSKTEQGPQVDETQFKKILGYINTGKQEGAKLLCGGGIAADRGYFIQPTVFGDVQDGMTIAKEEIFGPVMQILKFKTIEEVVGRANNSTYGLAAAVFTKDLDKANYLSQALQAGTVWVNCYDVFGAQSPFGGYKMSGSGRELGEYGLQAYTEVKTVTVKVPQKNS
How it was run: (§3)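 Competition format: HEK293 cells pre-treated 1 h with competitor or DMSO, then exposed to ABP MT16-205. Lysis in PBS/Triton/SDS buffer, AzRB click ligation, NeutrAvidin pulldown, on-bead TCEP/chloroacetamide treatment and overnight tryptic digestion. Label-free LC-MS/MS; two-sample t-test versus control (n=3, permutation FDR 0.01, S0=1).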

[7] = target: 4-trimethylaminobutyraldehyde dehydrogenase (Homo sapiens) (UniProt P49189); experiment: Inhibition of ALDH9A1 in human HEK293 cells at 130 to 2000 nM in presence of ABP MT16-205 by Competitive pulldown based immunoblotting analysis; assay type: cell-based; settings: dose 130-2000 nM, DDE = dose-dependent effect; how it was run: as §2
Sequence of 4-trimethylaminobutyraldehyde dehydrogenase (Homo sapiens) (P49189 whole entry): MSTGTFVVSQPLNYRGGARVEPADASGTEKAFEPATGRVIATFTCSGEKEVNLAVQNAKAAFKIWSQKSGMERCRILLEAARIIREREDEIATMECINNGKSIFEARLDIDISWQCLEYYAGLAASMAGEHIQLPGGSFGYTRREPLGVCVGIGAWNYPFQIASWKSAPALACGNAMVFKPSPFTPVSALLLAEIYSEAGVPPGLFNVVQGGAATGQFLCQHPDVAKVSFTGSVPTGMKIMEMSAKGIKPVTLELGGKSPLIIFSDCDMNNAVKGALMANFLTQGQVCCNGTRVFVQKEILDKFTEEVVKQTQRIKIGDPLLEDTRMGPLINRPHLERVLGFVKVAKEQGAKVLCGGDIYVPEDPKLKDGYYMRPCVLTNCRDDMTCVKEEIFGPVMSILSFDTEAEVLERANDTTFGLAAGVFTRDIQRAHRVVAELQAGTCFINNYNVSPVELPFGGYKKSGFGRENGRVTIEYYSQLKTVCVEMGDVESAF

[8] = target: T4, Glutamine amidotransferase-like class 1 domain-containing protein 3, mitochondrial (Homo sapiens) (UniProt P0DPI2); experiment: Binding affinity to GATD3A in human HEK293 cells at 130 to 500 nM in presence of ABP MT16-205 by LFQ-NanoLC-MS/MS analysis; assay type: cell-based; settings: dose 130-500 nM, DDE = dose-dependent effect; how it was run: as §3
T4 sequence (whole entry): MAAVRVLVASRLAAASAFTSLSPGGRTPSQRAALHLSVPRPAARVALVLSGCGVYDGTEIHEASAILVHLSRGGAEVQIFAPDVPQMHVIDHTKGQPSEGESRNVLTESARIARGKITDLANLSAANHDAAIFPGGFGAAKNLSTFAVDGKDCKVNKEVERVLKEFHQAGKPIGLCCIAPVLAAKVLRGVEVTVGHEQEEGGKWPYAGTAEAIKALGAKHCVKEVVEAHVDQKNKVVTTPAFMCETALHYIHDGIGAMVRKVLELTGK

[9] = target: 4-trimethylaminobutyraldehyde dehydrogenase (Homo sapiens) (UniProt P49189); experiment: Binding affinity to ALDH9A1 in human HEK293 cells at 130 to 500 nM in presence of ABP MT16-205 by LFQ-NanoLC-MS/MS analysis; assay type: cell-based; settings: dose 130-500 nM, DDE = dose-dependent effect; how it was run: as §3

| inhibition [1] | inhibition [2] | IC50 [3] [nM] | inhibition [4] | inhibition [5] | Activity [6] | inhibition [7] | Activity [8] | Activity [9] | Compound |
| --- | --- | --- | --- | --- | --- | --- | --- | --- | --- |
| Active | Active | 830 | Active |  |  |  |  |  | C#Cc1ccc(-c2cnc(NC(=O)[C@H]3CCN(C#N)C3)s2)cc1 |
| Active |  | 550 | Active | Dde | Dde | Dde | Dde | Dde | N#CN1CC[C@H](C(=O)Nc2ncc(-c3ccccc3)s2)C1 |
